The source made the active and inactive calls. No cut-off for these calls is given here.
What was measured:
Cytochrome P450 3A4 = Cytochrome P450 3A4 (Homo sapiens, UniProt P08684); assay: Inhibition of CYP3A4 (unknown origin)
[1] = Cmax in female ICR mouse at 5 mg/kg, ip; format: ADME, organism-based; design: dose 5 mg/kg, route intraperitoneal; conditions: in vivo
Summary of the method: (§1)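 Male and female ICR mice (18.2-26.0 g) got 5 mg/kg i.p. in 5% DMSO/50% PEG400/45% saline. Terminal cardiac blood was drawn after CO2 euthanasia at 5, 15, 30 min and 1, 2, 4, 8, 24 h.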

[2] = molecular target: Poly [ADP-ribose] polymerase 1 (Homo sapiens) (UniProt P09874); assay: Inhibition of PARP1 (unknown origin) up to 20 uM by NAD+-dependent autopoly(ADP ribosyl)lation assay
Sequence of Poly [ADP-ribose] polymerase 1 (Homo sapiens) (P09874 whole entry): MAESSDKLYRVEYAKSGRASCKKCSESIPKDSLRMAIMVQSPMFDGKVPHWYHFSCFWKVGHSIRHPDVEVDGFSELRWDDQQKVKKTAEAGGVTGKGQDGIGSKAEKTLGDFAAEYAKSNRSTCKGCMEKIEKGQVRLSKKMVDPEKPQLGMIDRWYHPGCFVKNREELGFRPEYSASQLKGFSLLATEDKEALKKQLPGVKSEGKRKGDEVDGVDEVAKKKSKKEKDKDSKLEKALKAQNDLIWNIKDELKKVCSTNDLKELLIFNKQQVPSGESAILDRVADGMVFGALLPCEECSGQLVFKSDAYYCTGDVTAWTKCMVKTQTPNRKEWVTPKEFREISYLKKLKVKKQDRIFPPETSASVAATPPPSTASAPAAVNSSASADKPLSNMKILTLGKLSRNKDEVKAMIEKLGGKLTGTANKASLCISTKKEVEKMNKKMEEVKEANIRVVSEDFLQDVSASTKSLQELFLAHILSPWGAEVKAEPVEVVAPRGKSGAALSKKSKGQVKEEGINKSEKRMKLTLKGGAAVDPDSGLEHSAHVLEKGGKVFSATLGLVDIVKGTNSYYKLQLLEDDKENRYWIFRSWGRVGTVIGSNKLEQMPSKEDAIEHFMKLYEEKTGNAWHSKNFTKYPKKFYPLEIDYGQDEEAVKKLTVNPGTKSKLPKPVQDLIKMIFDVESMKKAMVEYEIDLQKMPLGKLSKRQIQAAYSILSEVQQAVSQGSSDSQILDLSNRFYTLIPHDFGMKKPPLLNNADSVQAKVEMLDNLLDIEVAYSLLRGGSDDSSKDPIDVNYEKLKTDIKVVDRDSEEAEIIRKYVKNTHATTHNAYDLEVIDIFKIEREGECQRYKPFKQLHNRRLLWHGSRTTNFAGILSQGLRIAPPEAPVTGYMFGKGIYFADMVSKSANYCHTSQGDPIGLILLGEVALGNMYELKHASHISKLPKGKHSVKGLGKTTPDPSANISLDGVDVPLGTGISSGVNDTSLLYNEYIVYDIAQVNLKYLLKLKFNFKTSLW
Summary of the method: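 PARP1 was tested with a chemiluminescent poly(ADP-ribosyl)ation assay kit over a range of concentrations. Each point was run in duplicate and the experiment was done twice. Luminescence was read and IC50 was fitted to a Langmuir binding isotherm.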

[3] = Bioavailability in female ICR mouse measured from AUC (0 to infinity) at 5 mg/kg, ip; format: ADME, organism-based; conditions: in vivo
Summary of the method: (§2)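 Intraperitoneal dosing was 5 mg/kg, referenced to 1 mg/kg i.v., both in 5% DMSO/50% PEG400/45% saline, in male and female ICR mice. Plasma was sampled from 5 min to 24 h and measured by HPLC-MS/MS.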

[4] = Bioavailability in male ICR mouse measured from AUC (0 to infinity) at 5 mg/kg, ip; format: ADME, organism-based; conditions: in vivo; summary of the method: as §2
[5] = Oral bioavailability in female ICR mouse measured from AUC (0 to infinity) at 5 mg/kg; format: ADME, organism-based; conditions: in vivo
Summary of the method: (§3)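 Oral 5 mg/kg (10% NMP/60% PEG400/30% saline, after 10-15 h fast) was compared with 1 mg/kg i.v. (5% DMSO/50% PEG400/45% saline) in male and female ICR mice. Plasma from 5 min to 24 h was measured by HPLC-MS/MS.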

[6] = Oral bioavailability in male ICR mouse measured from AUC (0 to infinity) at 5 mg/kg; format: ADME, organism-based; conditions: in vivo; summary of the method: as §3
Mus musculus [7] = assay: Bioavailability in female ICR mouse measured from AUC (0 to t) at 5 mg/kg, ip; format: ADME, organism-based; conditions: in vivo; summary of the method: as §2
Mus musculus [8] = assay: Bioavailability in male ICR mouse measured from AUC (0 to t) at 5 mg/kg, ip; format: ADME, organism-based; conditions: in vivo; summary of the method: as §2
[9] = Oral bioavailability in female ICR mouse measured from AUC (0 to t) at 5 mg/kg; format: ADME, organism-based; conditions: in vivo; summary of the method: as §3
[10] = Oral bioavailability in male ICR mouse measured from AUC (0 to t) at 5 mg/kg; format: ADME, organism-based; conditions: in vivo; summary of the method: as §3
[11] = Mean residence time (0 to infinity) in female ICR mouse at 5 mg/kg, ip; format: ADME, organism-based; design: dose 5 mg/kg, route intraperitoneal; conditions: in vivo; summary of the method: as §1
[12] = Mean residence time (0 to infinity) in male ICR mouse at 5 mg/kg, ip; format: ADME, organism-based; design: dose 5 mg/kg, route intraperitoneal; conditions: in vivo; summary of the method: as §1
[13] = Mean residence time (0 to infinity) in female ICR mouse at 5 mg/kg, po; format: ADME, organism-based; design: dose 5 mg/kg, route oral; conditions: in vivo
Summary of the method: (§4)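 Oral gavage at 5 mg/kg in 10% NMP/60% PEG400/30% saline to overnight-fasted (10-15 h) male and female ICR mice (18.2-26.0 g). Blood was taken by cardiac puncture after CO2 euthanasia at 5, 15, 30 min and 1, 2, 4, 8, 24 h.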

[14] = Mean residence time (0 to infinity) in male ICR mouse at 5 mg/kg, po; format: ADME, organism-based; design: dose 5 mg/kg, route oral; conditions: in vivo; summary of the method: as §4
[15] = Mean residence time (0 to infinity) in male ICR mouse at 1 mg/kg, iv; format: ADME, organism-based; design: dose 1 mg/kg, route intravenous; conditions: in vivo
Summary of the method: (§5)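 Single 1 mg/kg i.v. injection to male and female ICR mice (18.2-26.0 g) in 5% DMSO/50% PEG400/45% saline. Blood was taken by cardiac puncture after CO2 euthanasia at 5, 15, 30 min and 1, 2, 4, 8, 24 h post dose.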

[16] = Mean residence time (0 to infinity) in female ICR mouse at 1 mg/kg, iv; format: ADME, organism-based; design: dose 1 mg/kg, route intravenous; conditions: in vivo; summary of the method: as §5
[17] = Clearance in female ICR mouse at 1 mg/kg, iv; format: ADME, organism-based; design: dose 1 mg/kg, route intravenous; conditions: in vivo; summary of the method: as §5
[18] = Apparent volume of distribution in female ICR mouse at 1 mg/kg, iv; format: ADME, organism-based; design: dose 1 mg/kg, route intravenous; conditions: in vivo, read-out: Vz; summary of the method: as §5
[19] = Clearance in male ICR mouse at 1 mg/kg, iv; format: ADME, organism-based; design: dose 1 mg/kg, route intravenous; conditions: in vivo; summary of the method: as §5
[20] = Apparent volume of distribution in male ICR mouse at 1 mg/kg, iv; format: ADME, organism-based; design: dose 1 mg/kg, route intravenous; conditions: in vivo, read-out: Vz; summary of the method: as §5
[21] = AUC (0 to infinity) in female ICR mouse at 5 mg/kg, ip; format: ADME, organism-based; design: time infinity, dose 5 mg/kg, route intraperitoneal; conditions: plasma; summary of the method: as §1
[22] = AUC (0 to infinity) in female ICR mouse at 5 mg/kg, po; format: ADME, organism-based; design: time infinity, dose 5 mg/kg, route oral; conditions: plasma; summary of the method: as §4
[23] = AUC (0 to infinity) in male ICR mouse at 5 mg/kg, ip; format: ADME, organism-based; design: time infinity, dose 5 mg/kg, route intraperitoneal; conditions: plasma; summary of the method: as §1
[24] = AUC (0 to infinity) in female ICR mouse at 1 mg/kg, iv; format: ADME, organism-based; design: time infinity, dose 1 mg/kg, route intravenous; conditions: plasma; summary of the method: as §5
[25] = AUC (0 to infinity) in male ICR mouse at 5 mg/kg, po; format: ADME, organism-based; design: time infinity, dose 5 mg/kg, route oral; conditions: plasma; summary of the method: as §4
[26] = AUC (0 to infinity) in male ICR mouse at 1 mg/kg, iv; format: ADME, organism-based; design: time infinity, dose 1 mg/kg, route intravenous; conditions: plasma; summary of the method: as §5
[27] = AUC (0 to t) in female ICR mouse at 5 mg/kg, ip; format: ADME, organism-based; design: dose 5 mg/kg, route intraperitoneal; conditions: plasma; summary of the method: as §1
[28] = AUC (0 to t) in female ICR mouse at 5 mg/kg, po; format: ADME, organism-based; design: dose 5 mg/kg, route oral; conditions: plasma; summary of the method: as §4
[29] = AUC (0 to t) in male ICR mouse at 5 mg/kg, ip; format: ADME, organism-based; design: dose 5 mg/kg, route intraperitoneal; conditions: plasma; summary of the method: as §1
[30] = AUC (0 to t) in male ICR mouse at 1 mg/kg, iv; format: ADME, organism-based; design: dose 1 mg/kg, route intravenous; conditions: plasma; summary of the method: as §5
[31] = AUC (0 to t) in female ICR mouse at 1 mg/kg, iv; format: ADME, organism-based; design: dose 1 mg/kg, route intravenous; conditions: plasma; summary of the method: as §5
[32] = AUC (0 to t) in male ICR mouse at 5 mg/kg, po; format: ADME, organism-based; design: dose 5 mg/kg, route oral; conditions: plasma; summary of the method: as §4
[33] = Cmax in male ICR mouse at 5 mg/kg, ip; format: ADME, organism-based; design: dose 5 mg/kg, route intraperitoneal; conditions: in vivo; summary of the method: as §1
[34] = Cmax in female ICR mouse at 5 mg/kg, po; format: ADME, organism-based; design: dose 5 mg/kg, route oral; conditions: in vivo; summary of the method: as §4
[35] = Cmax in male ICR mouse at 5 mg/kg, po; format: ADME, organism-based; design: dose 5 mg/kg, route oral; conditions: in vivo; summary of the method: as §4
[36] = Cmax in female ICR mouse at 1 mg/kg, iv; format: ADME, organism-based; design: dose 1 mg/kg, route intravenous; conditions: in vivo; summary of the method: as §5
[37] = Cmax in male ICR mouse at 1 mg/kg, iv; format: ADME, organism-based; design: dose 1 mg/kg, route intravenous; conditions: in vivo; summary of the method: as §5
[38] = Tmax in female ICR mouse at 5 mg/kg, ip; format: ADME, organism-based; design: dose 5 mg/kg, route intraperitoneal; conditions: in vivo; summary of the method: as §1
[39] = Tmax in male ICR mouse at 5 mg/kg, ip; format: ADME, organism-based; design: dose 5 mg/kg, route intraperitoneal; conditions: in vivo; summary of the method: as §1
[40] = Tmax in female ICR mouse at 5 mg/kg, po; format: ADME, organism-based; design: dose 5 mg/kg, route oral; conditions: in vivo; summary of the method: as §4
[41] = Tmax in male ICR mouse at 5 mg/kg, po; format: ADME, organism-based; design: dose 5 mg/kg, route oral; conditions: in vivo
Summary of the method: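 Male and female ICR mice (18.2-26.0 g), fasted overnight (10-15 h) before oral dosing; single gavage at 5 mg/kg in 10% NMP, 60% PEG400, 30% saline. Blood taken by cardiac puncture after CO2 euthanasia at 5, 15, 30 min and 1, 2, 4, 8, 24 h. Heparinised plasma assayed by HPLC-MS/MS. Tmax is the time to reach Cmax.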

[42] = Tmax in female ICR mouse at 1 mg/kg, iv; format: ADME, organism-based; design: dose 1 mg/kg, route intravenous; conditions: in vivo; summary of the method: as §5
[43] = Half life in female ICR mouse at 5 mg/kg, ip; format: ADME, organism-based; design: dose 5 mg/kg, route intraperitoneal; conditions: in vivo; summary of the method: as §1
[44] = Tmax in male ICR mouse at 1 mg/kg, iv; format: ADME, organism-based; design: dose 1 mg/kg, route intravenous; conditions: in vivo; summary of the method: as §5
[45] = Half life in female ICR mouse at 5 mg/kg, po; format: ADME, organism-based; design: dose 5 mg/kg, route oral; conditions: in vivo; summary of the method: as §4
[46] = Half life in male ICR mouse at 5 mg/kg, ip; format: ADME, organism-based; design: dose 5 mg/kg, route intraperitoneal; conditions: in vivo; summary of the method: as §1
[47] = Half life in male ICR mouse at 5 mg/kg, po; format: ADME, organism-based; design: dose 5 mg/kg, route oral; conditions: in vivo; summary of the method: as §4
[48] = Half life in female ICR mouse at 1 mg/kg, iv; format: ADME, organism-based; design: dose 1 mg/kg, route intravenous; conditions: in vivo; summary of the method: as §5

Sequence of Cytochrome P450 3A4 (P08684 whole entry): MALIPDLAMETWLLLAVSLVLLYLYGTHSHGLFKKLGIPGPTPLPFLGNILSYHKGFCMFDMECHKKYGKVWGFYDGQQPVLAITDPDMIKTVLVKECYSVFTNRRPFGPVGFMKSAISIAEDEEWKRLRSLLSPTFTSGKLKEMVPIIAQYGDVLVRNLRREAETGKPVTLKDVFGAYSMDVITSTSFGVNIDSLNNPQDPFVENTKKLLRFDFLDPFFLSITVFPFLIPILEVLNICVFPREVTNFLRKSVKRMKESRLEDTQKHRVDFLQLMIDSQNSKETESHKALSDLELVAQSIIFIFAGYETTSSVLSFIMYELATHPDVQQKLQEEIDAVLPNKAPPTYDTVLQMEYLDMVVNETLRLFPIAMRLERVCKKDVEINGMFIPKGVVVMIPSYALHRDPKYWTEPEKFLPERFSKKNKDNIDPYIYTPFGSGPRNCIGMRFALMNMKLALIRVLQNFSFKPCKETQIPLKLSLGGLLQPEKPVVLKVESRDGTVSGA

For `CS(=O)(=O)c1ccc(-c2nnc(/C=C/c3nnc(-c4ccc(C#N)cc4)o3)n2-c2ccccc2Cl)nc1`, the IC50 (Cytochrome P450 3A4) was > 25 µM, the Cmax [1] was 2660 ng/mL and the inhibition [2] was “inactive”. For the same compound, the bioavailability [3] was 122%, the bioavailability [4] was 133% and the bioavailability [5] was 59%. For the same compound, the bioavailability [6] was 99%, the F (Mus musculus [7]) was 152% and the F (Mus musculus [8]) was 157%. It also gave a bioavailability [9] of 72.7%, a bioavailability [10] of 116% and an MRT inf [11] of 4.6 h. It also gave an MRT inf [12] of 4.8 h, an MRT inf [13] of 5.1 h and an MRT inf [14] of 5.1 h. The MRT inf [15] was 4.1 h, the MRT inf [16] was 4.8 h and the clearance [17] was 7.17 mL/min/kg. It also gave a Vd [18] of 2.2 L/kg, a clearance [19] of 10 mL/min/kg and a Vd [20] of 2.7 L/kg. It also gave an AUC(0-inf) [21] of 14100 ng·h/mL, an AUC(0-inf) [22] of 6750 ng·h/mL and an AUC(0-inf) [23] of 11200 ng·h/mL. It also gave an AUC(0-inf) [24] of 2300 ng·h/mL, an AUC(0-inf) [25] of 8270 ng·h/mL and an AUC(0-inf) [26] of 1680 ng·h/mL. The AUC(0-t) [27] was 14100 ng·h/mL, the AUC(0-t) [28] was 6740 ng·h/mL and the AUC(0-t) [29] was 11200 ng·h/mL. It also gave an AUC(0-t) [30] of 1420 ng·h/mL, an AUC(0-t) [31] of 1850 ng·h/mL and an AUC(0-t) [32] of 8250 ng·h/mL. It also gave a Cmax [33] of 2360 ng/mL, a Cmax [34] of 871 ng/mL and a Cmax [35] of 967 ng/mL. The Cmax [36] was 462 ng/mL, the Cmax [37] was 434 ng/mL and the Tmax [38] was 0.5 h. The Tmax [39] was 0.5 h, the Tmax [40] was 2 h and the Tmax [41] was 0.25 h. The Tmax [42] was 0.5 h, the half-life [43] was 2.73 h and the Tmax [44] was 0.25 h. For the same compound, the half-life [45] was 2.63 h, the half-life [46] was 2.89 h and the half-life [47] was 2.6 h. For the same compound, the half-life [48] was 3.46 h.
